IC50 and Activity data for twelve compounds are collected here from ChEMBL document CHEMBL4138250, “Regioselective IBX-Mediated Synthesis of Coumarin Derivatives with Antioxidant and Anti-influenza Activities” (J Nat Prod, 2017).

A short description of data set [1]: Antioxidant activity assessed as DPPH radical scavenging activity incubated for 30 mins under dark condition. Type of data set: functional. In outline: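 Compounds serially diluted in EtOH (0.01−100 mg/mL) and added to freshly prepared DPPH (6 × 10−5 M in EtOH). Mixture shaken, kept 30 min in the dark, then absorbance read at 517 nm against a solvent blank. % scavenging is relative to a DPPH-only control, corrected for sample colour without DPPH. IC50 is the concentration giving 50% inhibition; triplicate runs.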
In general terms: Loss of DPPH colour is used to gauge radical scavenging.

Data set [2] has as its system A549. As to the kind of experiment: Cytotoxicity against human A549 cells assessed as reduction in cell viability up to 120 ug/ml after 24 hrs by microscopic analysis. Type of data set: cell-based. Conditions: a549, 24 h. The essentials:
(§1)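 A549 cells seeded at 2 × 10^5/mL; after 24 h, exposed to compounds at 10−120 μg/mL for a further 24 h. Viability assessed by microscopic examination, Trypan blue (0.02%) exclusion and MTT reduction. Cytotoxicity expressed as % reduction in viable cells relative to cultures treated with DMSO alone.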

In data set [3] the test system is A549. As to the kind of experiment: Cytotoxicity against human A549 cells assessed as reduction in cell viability up to 120 ug/ml after 24 hrs by tryphan blue exclusion assay. Type of data set: cell-based. Conditions: a549, 24 h. The essentials:
as §1

The subject of data set [4] is A549. Kind of data set: Cytotoxicity against human A549 cells assessed as reduction in cell viability up to 120 ug/ml after 24 hrs by MTT assay. Type of data set: cell-based. Conditions: a549, 24 h. The essentials:
as §1
A general note: Formazan colour is commonly taken as a measure of viable cells.

Data set [5] deals with Influenza A virus. As to the kind of experiment: Antiviral activity against Influenza A virus (A/Puerto Rico/8/34(H1N1)) infected in A549 cells assessed as reduction in viral titer after 24 to 48 hrs by hemagglutination test. The data set is classed as functional, organism-based. Conditions: A/Puerto Rico/8/1934(H1N1). The essentials:
(§2)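 Confluent A549 monolayers (DMEM, 10% FBS) infected with PR8 at MOI 0.0001 for 1 h at 37 °C, PBS-washed, then kept in 2% FBS medium. Compounds in DMSO were diluted in DMEM to final 30, 40, 60, 80 or 120 μg/mL, added after adsorption and kept to the end. DMSO was at most 0.2%, with matching DMSO-treated controls and mock infection. Supernatant HAU read at 24 and 48 h with human type 0 Rh+ erythrocytes.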

In data set [6] the test system is Influenza A virus. Kind of data set: Antiviral activity against Influenza A virus (A/Puerto Rico/8/34(H1N1)) infected in A549 cells assessed as reduction in viral titer at 120 ug/ml after 24 to 48 hrs by hemagglutination test relative to control. The arrangement: scale not given: the % may be the effect or the level left. Type of data set: functional, A/Puerto Rico/8/1934(H1N1). In outline: as §2

Values after ≈ are worked out from the molar mass of the structure shown.

On to `Cc1cc(=O)oc2c(O)c(O)ccc12` [4-METHYLDAPHNETIN], for which the 50% inhibitory concentration (IC50) turned out to be 22000 µg/mL (≈ 114 mM) in data set [1] and 91.5 µg/mL (≈ 0.476 mM) with Influenza A virus [5]. Besides, the Activity result in the data set on A549 [2] was “Non-Toxic”; in the data set on A549 [3] it was “Non-Toxic”; with A549 [4] it was “Non-Toxic”; in the data set with Influenza A virus [5] it was “Dose-dependent effect”.

In the case of `Nc1ccc2c(C(F)(F)F)cc(=O)oc2c1O`, the 50% inhibitory concentration (IC50) amounted to 9300 µg/mL (≈ 37.9 mM) in data set [1] and 47.8 µg/mL (≈ 0.195 mM) in the data set with Influenza A virus [5]. Further, the Activity result with A549 [2] is “Non-Toxic”; in the data set with A549 [3] it was “Non-Toxic”; with A549 [4] it was “Non-Toxic”; in the data set with Influenza A virus [5] it was “Dose-dependent effect”.

`O=c1ccc2ccc(O)cc2o1` [UMBELLIFERONE]: the 50% inhibitory concentration (IC50) was greater than 200000 µg/mL in data set [1] and 110 µg/mL (≈ 0.678 mM) in the data set with Influenza A virus [5]. Moreover, the Activity entry in the data set on A549 [2] is “Non-Toxic”; with A549 [3], “Non-Toxic”; in the data set with A549 [4] it was “Non-Toxic”; with Influenza A virus [5], “Dose-dependent effect”; with Influenza A virus [6], 50%.

`O=c1ccc2cc(O)ccc2o1` [6-HYDROXYCOUMARIN]: the 50% inhibitory concentration (IC50) is greater than 200000 µg/mL in data set [1] and 110 µg/mL (≈ 0.678 mM) with Influenza A virus [5]. Moreover, the Activity entry in the data set with A549 [2] is “Non-Toxic”; in the data set with A549 [3], “Non-Toxic”; in the data set with A549 [4] it was “Non-Toxic”; in the data set on Influenza A virus [5], “Dose-dependent effect”; in the data set with Influenza A virus [6] it was 50%.

With `O=c1ccc2cc(O)c(O)c(O)c2o1`, the IC50 worked out at 8700 µg/mL (≈ 44.8 mM) in data set [1] and 69.9 µg/mL (≈ 0.36 mM) in the data set on Influenza A virus [5]. In addition, the Activity result in the data set on A549 [2] was “Non-Toxic”; in the data set on A549 [3], “Non-Toxic”; in the data set on A549 [4], “Non-Toxic”; with Influenza A virus [5], “Dose-dependent effect”.

Take `O=c1ccc2c(O)c(O)c(O)cc2o1`: the figures for the IC50 (in data set [1]; in the data set on Influenza A virus [5]) were 2500 µg/mL (≈ 12.9 mM) and 47.9 µg/mL (≈ 0.247 mM), respectively. Besides, the Activity result was “Non-Toxic” with A549 [2], “Non-Toxic” with A549 [3], “Non-Toxic” with A549 [4] and “Dose-dependent effect” in the data set with Influenza A virus [5].

As to `O=c1ccc2ccc(O)c(O)c2o1` [DAPHNETIN], the IC50 in data set [1] came out at 27200 µg/mL (≈ 153 mM); with Influenza A virus [5], 146 µg/mL (≈ 0.818 mM).

As to `O=c1ccc2c(O)c(O)ccc2o1`, the Activity result with A549 [2] is “Non-Toxic”; in the data set on A549 [3], “Non-Toxic”; in the data set with A549 [4] it was “Non-Toxic”; in the data set with Influenza A virus [5], “Dose-dependent effect”; in the data set on Influenza A virus [6], 50%. Also, in the data set on Influenza A virus [5], the IC50 is 106 µg/mL (≈ 0.598 mM).

As to `COc1cc2ccc(=O)oc2c(O)c1O` [FRAXETIN], in data set [1], the IC50 is 39200 µg/mL (≈ 188 mM).

`O=c1cc(O)c2ccc(O)c(O)c2o1`: in data set [1], the IC50 amounted to 24100 µg/mL (≈ 124 mM).

With `Nc1ccc2c(C(F)(F)F)cc(=O)oc2c1`, the Activity entry was “Non-Toxic” in the data set with A549 [2], “Non-Toxic” in the data set on A549 [3], “Non-Toxic” in the data set with A549 [4] and “Dose-dependent effect” in the data set with Influenza A virus [5]. Besides, in the data set with Influenza A virus [5], the IC50 turned out to be 51 µg/mL (≈ 0.223 mM).

Regarding `O=c1ccc2cc(O)c(O)cc2o1` [ESCULETIN], the IC50 in data set [1] is 37700 µg/mL (≈ 212 mM).

Usually IC50 stands for the concentration at which inhibition is half-maximal.
